Assay [1] relates to Mycobacterium tuberculosis. The experiment in a line: Antimycobacterial activity against non-replicating Mycobacterium tuberculosis mc2 6220 harboring panCD/lysA deletion mutant incubated for 3 days measured at OD580 = 0.1 by two-fold serial dilution method. Format: functional. An outline of the steps: (§1)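 M. tuberculosis mc26220 washed twice in PBS-tyloxapol and resuspended in Sauton's-based nonreplicating medium (pH 5.0, butyrate 0.05%, BSA, tyloxapol, lysine, pantothenate, 0.5 mM NaNO2). Incubated at 1% O2, 5% CO2 with 2-fold serially diluted compound from DMSO. After 3 days, diluted 5-fold in fresh replicating medium for outgrowth at 20% O2. Reported as MIC90.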

Assay [2] relates to Mycobacterium tuberculosis. The experiment in a line: Antimycobacterial activity against non-replicating Mycobacterium tuberculosis mc2 6220 harboring panCD/lysA deletion mutant incubated for 7 days measured at OD580 = 0.01 by high throughput screen assay. Format: functional, organism-based.
Assay [3] deals with Mycobacterium tuberculosis. The assay is described as follows: Antimycobacterial activity against non-replicating Mycobacterium tuberculosis mc2 6220 harboring panCD/lysA deletion mutant incubated for 6 days measured at OD580 = 0.1 by two-fold serial dilution method. Format: functional. The method in brief: as §1
Assay [4] relates to Mycobacterium tuberculosis. The experiment in a line: Antimycobacterial activity against non-replicating Mycobacterium tuberculosis mc2 6220 harboring panCD/lysA deletion mutant incubated for 3 days measured at OD580 = 0.01 by two-fold serial dilution method. Format: functional. The method in brief:
as §1

Assay [5] has as its system Mycobacterium tuberculosis. The assay is described as follows: Antimycobacterial activity against replicating Mycobacterium tuberculosis mc2 6220 harboring panCD/lysA deletion mutant incubated for 3 days measured at OD580 = 0.01 by two-fold serial dilution method. Format: functional.
Assay [6] has as its system Mycobacterium tuberculosis. The experiment in a line: Antimycobacterial activity against replicating Mycobacterium tuberculosis mc2 6220 harboring panCD/lysA deletion mutant by two-fold serial dilution method. Format: functional. The method in brief: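 M. tuberculosis mc26220 in replicating medium supplemented with glycerol (final 0.5%), OADC, casamino acids 0.05%, lysine 240 μg/mL and pantothenate 24 μg/mL. Exposed to 2-fold serially diluted compound from DMSO. OD580 read after 7 days at 20% O2, 5% CO2. Reported as MIC90.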

In assay [7] the test system is Mycobacterium tuberculosis. The assay is described as follows: Antimycobacterial activity against non-replicating Mycobacterium tuberculosis mc2 6220 harboring panCD/lysA deletion mutant incubated for 6 days measured at OD580 = 0.01 by two-fold serial dilution method. The assay is classed as functional. The method in brief: as §1
The test system of assay [8] is Mycobacterium tuberculosis. The experiment in a line: Antimycobacterial activity against non-replicating Mycobacterium tuberculosis mc2 6220 harboring panCD/lysA deletion mutant incubated for 7 days measured at OD580 = 0.1 by two-fold serial dilution method. Format: functional. The method in brief:
as §1

Assay [9] deals with Mycobacterium tuberculosis. The experiment in a line: Antimycobacterial activity against non-replicating Mycobacterium tuberculosis mc2 6220 harboring panCD/lysA deletion mutant incubated for 7 days measured at OD580 = 0.01 by two-fold serial dilution method. The assay is classed as functional. The method in brief: as §1

By MIC90 is commonly meant an inhibitory concentration at the 90% level, which refers to growth in some studies and to a panel of isolates in others.

In brackets after ≈: the same amount, converted by molar mass. Activity calls are given as the source filed them. No cut-off for these calls is given here.

For the compound `CCCOC(=O)N[C@@H]1C(=O)N2C(C(=O)OCCC)=C(C)CS[C@H]12`, the MIC90 in assay [1] stood at 2.61 µg/mL (≈ 7.62 µM); in assay [3], 0.52 µg/mL (≈ 1.52 µM); in assay [4] it was 3.11 µg/mL (≈ 9.08 µM); in assay [5], 55.44 µg/mL (≈ 162 µM); in assay [6], 55.44 µg/mL (≈ 162 µM). Also, in assay [2], the result was Active.
For the compound `CCCOC(=O)C1=C(C)CS[C@@H]2[C@H](NC(=O)COc3ccccc3)C(=O)N12`, the MIC90 was 1.76 µg/mL (≈ 4.51 µM) in assay [1]; 1.05 µg/mL (≈ 2.69 µM) in assay [3]; 0.9 µg/mL (≈ 2.3 µM) in assay [4]; 0.64 µg/mL (≈ 1.64 µM) in [7]; greater than 100 µg/mL in assay [5]; 1.05 µg/mL (≈ 2.69 µM) in [8]. Besides, the MIC90 is 0.64 µg/mL (≈ 1.64 µM) in assay [9] and greater than 100 µg/mL in [6]. The result in [2] was Active.
As to `CCCN[C@@H]1C(=O)N2C(C(=O)OCCC)=C(C)CS[C@H]12`, the MIC90 in [1] is 2.69 µg/mL (≈ 9.01 µM); in assay [3] it was 0.45 µg/mL (≈ 1.51 µM); in assay [4], 0.7 µg/mL (≈ 2.35 µM); in assay [5] it was greater than 100 µg/mL; in assay [6], greater than 100 µg/mL. For the same compound, the outcome in [2] was Active.
